According to ChEMBL document CHEMBL2375260, “Antifungal agents from Pseudallescheria boydii SNB-CN73 isolated from a Nasutitermes sp. termite” (J Nat Prod, 2013):
Converted amounts (≈) assume the structure as drawn.

Experiments:
[1] = Selectivity index, ratio of IC50 for human MDA435 cells to MIC for Escherichia coli ATCC 25922; format: functional
Outline: (§1)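 Selectivity index is calculated as SI = IC50/MIC. IC50 is the cytotoxicity measured in MDA435 cells (melanoma, previously described as mammary carcinoma). MIC is the EUCAST reference-protocol value for the given microbial strain.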

[2] = Selectivity index, ratio of IC50 for human MDA435 cells to MIC for Staphylococcus aureus ATCC 29213; format: functional; outline: as §1
[3] = Selectivity index, ratio of IC50 for human MDA435 cells to MIC for Trichophyton rubrum SNB-TR1; format: functional; outline: as §1
[4] = Selectivity index, ratio of IC50 for human MDA435 cells to MIC for Aspergillus fumigatus SNB-AF1; format: functional; outline: as §1
[5] = Selectivity index, ratio of IC50 for human MDA435 cells to MIC for Candida parapsilosis ATCC 22019; format: functional; outline: as §1
[6] = Cytotoxicity against human MDA435 cells assessed as growth inhibition; format: functional, cell-based; details: MDA-MB-435
[7] = Selectivity index, ratio of IC50 for human MDA435 cells to MIC for Candida albicans ATCC 10231; format: functional; outline: as §1
KB = experiment: Cytotoxicity against human KB cells assessed as growth inhibition; format: functional, cell-based
Staphylococcus aureus = experiment: Antibacterial activity against Staphylococcus aureus ATCC 29213 assessed as growth inhibition after 24 hrs by […]; format: functional; details: ATCC 29213, 24 h
Escherichia coli = experiment: Antibacterial activity against Escherichia coli ATCC 25922 assessed as growth inhibition after 24 hrs by […]; format: functional
Trichophyton rubrum = experiment: Antifungal activity against Trichophyton rubrum SNB-TR1 assessed as growth inhibition after 5 days by […]; format: functional; details: SNB-TR1, 120 h
Aspergillus fumigatus = experiment: Antifungal activity against Aspergillus fumigatus SNB-AF1 assessed as growth inhibition after 24 hrs by […]; format: functional; details: SNB-AF1, 24 h
Candida parapsilosis = experiment: Antifungal activity against Candida parapsilosis ATCC 22019 assessed as growth inhibition after 18 hrs by […]; format: functional; details: Lodderomyces parapsilosis, ATCC 22019, 18 h
Candida albicans = experiment: Antifungal activity against Candida albicans ATCC 10231 assessed as growth inhibition after 18 hrs by […]; format: functional; details: ATCC 10231, 18 h
MCF7 [8] = experiment: Cytotoxicity against human MCF7 cells assessed as inhibition of FBS-induced cellular growth; format: functional, cell-based
MCF7 [9] = experiment: Cytotoxicity against human MCF7 cells assessed as inhibition of IGF1-induced cellular growth; format: functional, cell-based

CC[C@@H](C)C[C@@H](C)/C=C/CC[C@@H](O)[C@H](Cc1ccc(O)cc1)N(C)C.O=CO
Selectivity Index [1]: 0.8 | Selectivity Index [2]: 1.5 | Selectivity Index [3]: 6.1 | Selectivity Index [4]: 0.8 | Selectivity Index [5]: 0.8 | IC50 [6]: 24.3 µg/mL | Selectivity Index [7]: 6.1 | IC50 (KB): 16 µg/mL | MIC (Staphylococcus aureus): 16 µg/mL | MIC (Escherichia coli; ATCC 25922, 24 h): 32 µg/mL | MIC (Trichophyton rubrum): 4 µg/mL | MIC (Aspergillus fumigatus): 32 µg/mL | MIC (Candida parapsilosis): 32 µg/mL | MIC (Candida albicans): 4 µg/mL

GENTAMICIN
MIC (Escherichia coli): 8 µg/mL

OC(Cn1cncn1)(Cn1cncn1)c1ccc(F)cc1F [FLUCONAZOLE]
MIC (Candida parapsilosis): 4 µg/mL (≈ 13.1 µM) | MIC (Candida albicans): 4 µg/mL (≈ 13.1 µM)

Cc1onc(-c2ccccc2)c1C(=O)N[C@@H]1C(=O)N2[C@@H]1SC(C)(C)[C@@H]2C(=O)O [OXACILLIN]
MIC (Staphylococcus aureus): 0.5 µg/mL (≈ 1.25 µM)

CCC(C)n1ncn(-c2ccc(N3CCN(c4ccc(OCC5COC(Cn6cncn6)(c6ccc(Cl)cc6Cl)O5)cc4)CC3)cc2)c1=O (stereo unspecified) [ITRACONAZOLE]
MIC (Trichophyton rubrum): 0.25 µg/mL (≈ 0.354 µM) | MIC (Aspergillus fumigatus): 0.5 µg/mL (≈ 0.709 µM)

CC[C@@H](C)C[C@@H](C)/C=C/CC[C@@H](O)[C@H](Cc1ccc(O)cc1)NC [TYROSCHERIN 8]
IC50 (MCF7 [8]): 6.2 µM | IC50 (MCF7 [9]): 0.03 µM

CC[C@@H](C)C[C@@H](C)/C=C/CC[C@@H](O)[C@H](Cc1ccc(O)cc1)NC.O=CO [TYROSCHERIN FORMATE]
Selectivity Index [1]: 1.3 | Selectivity Index [2]: 2.5 | Selectivity Index [3]: 10 | Selectivity Index [4]: 1.3 | Selectivity Index [5]: 1.3 | IC50 [6]: 20 µg/mL | Selectivity Index [7]: 10 | IC50 (KB): 8.6 µg/mL | MIC (Staphylococcus aureus): 8 µg/mL | MIC (Escherichia coli; ATCC 25922, 24 h): 16 µg/mL | MIC (Trichophyton rubrum): 2 µg/mL | MIC (Aspergillus fumigatus): 16 µg/mL | MIC (Candida parapsilosis): 16 µg/mL | MIC (Candida albicans): 2 µg/mL
